According to ChEMBL document CHEMBL1250426, “Structure-activity relationship of brominated 3-alkyl-5-methylene-2(5H)-furanones and alkylmaleic anhydrides as inhibitors of Salmonella biofilm formation and quorum sensing regulated bioluminescence in Vibrio harveyi” (Bioorg Med Chem, 2010):
Active and inactive are the calls of the source. The rule behind the calls is not given here.

What was measured:
Salmonella typhimurium [1] = test: Antimicrobial activity against Salmonella Typhimurium ATCC 14028 assessed as inhibition of biofilm formation after 48 hrs using crystal violet staining by microtiter plate assay; type: functional, organism-based, Salmonella enterica subsp. enterica serovar Typhimurium; settings: Salmonella enterica, ATCC 14028, 48 h
In short: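 Peg-lid biofilm assay: overnight LB culture diluted 1:100 into TSB 1/20, ca. 1×10⁶ cells added to twofold compound dilutions, 200 µl total per well. Static incubation 48 h at 16 °C; lid moved to fresh medium with compound after 24 h. IC50 from concentration gradients, 2–3 independent experiments, 2–3 repeats each.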

Salmonella typhimurium [2] = test: Antimicrobial activity against Salmonella Typhimurium ATCC 14028 assessed as effect on planktonic growth at 250 uM after 36 hrs by microtiter plate assay; type: functional, organism-based; settings: Salmonella enterica subsp. enterica serovar Typhimurium
In short: (§1)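 Overnight LB culture diluted 1:200 in TSB 1/20; 300 µl per well; compound serial dilutions made in EtOH, 3 µl added per well in triplicate; solvent-only controls in three- or fourfold. Incubated at 16 °C for at least 36 h with continuous shaking in Bioscreen reader; OD600 read every 15 min; growth curves compared with untreated controls.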

Salmonella typhimurium [3] = test: Antimicrobial activity against Salmonella Typhimurium ATCC 14028 assessed as effect on planktonic growth at 100 uM after 36 hrs by microtiter plate assay; type: functional, organism-based; settings: Salmonella enterica subsp. enterica serovar Typhimurium; in short: as §1
Salmonella typhimurium [4] = test: Antimicrobial activity against Salmonella Typhimurium ATCC 14028 assessed as effect on planktonic growth at 10 uM after 36 hrs by microtiter plate assay; type: functional, organism-based; settings: Salmonella enterica subsp. enterica serovar Typhimurium; in short: as §1
[5] = Inhibition of quorum sensing regulated bioluminescence in wild type Vibrio harveyi BB120 after 5 hrs by luminescence assay
In short: (§2)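 Twofold compound dilutions in LM broth; OD600-adjusted (0.4) AB-grown overnight culture diluted 1:100 in Luria-Marine broth, 200 µl per well. Incubated 5 h at 30 °C with aeration; luminescence imaged by CCD camera. IC50 = concentration inhibiting luminescence by 50%, fitted from gradients in 2–3 independent experiments (2–3 repeats each); top concentration 1000 µM.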

Vibrio harveyi [6] = test: Antimicrobial activity against wild type Vibrio harveyi BB120; type: functional
In short: (§3)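 Overnight AB-medium culture, OD600 adjusted to 0.4, diluted 1:100 into Luria-Marine broth and added to twofold compound dilutions in LM broth, 200 µl per well. Incubated 5 h at 30 °C with aeration under breathable seal; growth read as OD600. GIC50 = concentration reducing OD600 by 50%, from gradients in 2–3 independent experiments, 2–3 repeats each; highest concentration tested 1000 µM.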

Vibrio harveyi [7] = test: Inhibition of quorum sensing regulated bioluminescence in Vibrio harveyi BNL258 harboring hfq::Tn5lacZ mutant quorum sensing after 5 hrs by luminescence assay
In short: (§4)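 Twofold serial dilutions in Luria-Marine broth; overnight culture (grown in AB medium) adjusted to OD600 0.4, diluted 1:100 and added 1:1 to wells (200 µl total). Incubated 5 h at 30 °C with aeration under breathable seal. Luminescence read by CCD camera, OD600 also measured. Luminescence expressed as percentage of untreated control of the same strain.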

Vibrio harveyi [8] = test: Inhibition of quorum sensing regulated bioluminescence in Vibrio harveyi JAF483 luxO D47A linked to Kan mutant quorum sensing after 5 hrs by luminescence assay; in short: as §4
Vibrio harveyi [9] = test: Inhibition of quorum sensing regulated bioluminescence in Vibrio harveyi JAF553 luxU H58A linked to Kan mutant quorum sensing after 5 hrs by luminescence assay; in short: as §4
L1210 = test: Cytotoxicity against mouse L1210 cells assessed as inhibition of cell proliferation after 2 days by coulter counter assay; type: cell-based; settings: L1210, 48 h
In short: (§5)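 Cells suspended at 300,000–500,000 cells/mL; 100 µL added to equal volume of compound dilution in 96-well plates. Incubated at 37 °C for 2 days (L1210, FM3A), 3 days (CEM) or 4 days (HeLa, OST). Cell number counted by Coulter counter; IC50 = concentration inhibiting proliferation by 50%.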

FM3A = test: Cytotoxicity against mouse FM3A cells assessed as inhibition of cell proliferation after 2 days by coulter counter assay; type: cell-based; settings: 48 h; in short: as §5
CCRF-CEM = test: Cytotoxicity against human CEM cells assessed as inhibition of cell proliferation after 3 days by coulter counter assay; type: cell-based; settings: 72 h; in short: as §5
HeLa = test: Cytotoxicity against human HeLa cells assessed as inhibition of cell proliferation after 4 days by coulter counter assay; type: cell-based; settings: 96 h; in short: as §5
OST = test: Cytotoxicity against human thymidine kinase deficient OST cells assessed as inhibition of cell proliferation after 4 days by coulter counter assay; type: cell-based; settings: 96 h; in short: as §5
Vibrio harveyi [10] = test: Antimicrobial activity against wild type Vibrio harveyi BB120 at 1000 uM; type: functional, organism-based; in short: as §3
[11] = Inhibition of quorum sensing regulated bioluminescence in wild type Vibrio harveyi BB120 at 1000 uM after 5 hrs by luminescence assay; in short: as §2
Salmonella typhimurium [12] = test: Antimicrobial activity against Salmonella Typhimurium ATCC 14028 assessed as effect on planktonic growth at 1 uM after 36 hrs by microtiter plate assay; type: functional, organism-based; settings: Salmonella enterica subsp. enterica serovar Typhimurium; in short: as §1

Structure (SMILES)	IC50 [5] [µM]	IC50 (Salmonella typhimurium [1]) [µM]	Activity (Salmonella typhimurium [2])	Activity (Salmonella typhimurium [3])	Activity (Salmonella typhimurium [4])	GI50 (Vibrio harveyi [6]) [µM]	Activity (Salmonella typhimurium [12])	further results
C=C1OC(=O)C(CCCCCC)=C1Br	1.36	19.4	Active	Active	inactive	36.3	–	Activity (Vibrio harveyi [7]): Active; Activity (Vibrio harveyi [8]): Active; Activity (Vibrio harveyi [9]): Active; IC50 (L1210): 8.5 µM; IC50 (FM3A): 16 µM; IC50 (CCRF-CEM): 7.5 µM; IC50 (HeLa): 48 µM; IC50 (OST): 2 µM
CCCCCCCCCCCCC1=C(Br)/C(=C/Br)OC1=O	–	–	–	–	–	–	–	GI50 (Vibrio harveyi [10]): inactive; IC50 [11]: Not Active
CCCC(OC(C)=O)C1=C(Br)/C(=C/Br)OC1=O (stereo unspecified)	50.1	132	inactive	inactive	inactive	147	inactive	–
CCCCCCCCCCC1=C(Br)/C(=C/Br)OC1=O	26.6	–	–	–	–	> 300	–	–
CCCCCCC1=C(Br)C(=O)OC1=O [BROMOHEXYLMALEIC ANHYDRIDE]	10.6	65.9	inactive	inactive	–	208	–	Activity (Vibrio harveyi [7]): Active; Activity (Vibrio harveyi [8]): Active; Activity (Vibrio harveyi [9]): Active; IC50 (L1210): 208 µM; IC50 (FM3A): 243 µM; IC50 (CCRF-CEM): 90 µM; IC50 (HeLa): 156 µM; IC50 (OST): 43 µM
CCCCCCC1=CC(=C(Br)Br)OC1=O	84	160	–	–	–	197	–	–
CCCCC1=CC(=C(Br)Br)OC1=O	18.9	148	–	–	–	141	–	–
CCCCCCC1=CC(=O)OC1=O	97.8	> 1000	–	–	–	640	–	–
CCCCCCC1=C/C(=C/Br)OC1=O	–	> 1000	–	–	–	–	–	–
CCC1=CC(=C(Br)Br)OC1=O	105	200	inactive	inactive	inactive	325	–	–
CC(=O)OC(C)C1=CC(=C(Br)Br)OC1=O (stereo unspecified)	–	162	inactive	inactive	inactive	–	inactive	–

More lines, main results first:

IC50 [5] [µM]	Structure (SMILES)	IC50 (Salmonella typhimurium [1]) [µM]	Activity (Salmonella typhimurium [2])	Activity (Salmonella typhimurium [3])	Activity (Salmonella typhimurium [4])	GI50 (Vibrio harveyi [6]) [µM]	Activity (Salmonella typhimurium [12])	further results
2.76	CC(Br)C1=C(Br)C(=C(Br)Br)OC1=O (stereo unspecified)	4.09	inactive	inactive	inactive	9.74	inactive	–
14.4	CCCCC1=C(Br)C(=C(Br)Br)OC1=O	–	–	–	–	20.5	–	–
0.2	CCCC(Br)C1=CC(=C(Br)Br)OC1=O (stereo unspecified)	1.31	Active	Active	inactive	1.07	inactive	–
11.9	CCCCCCC1=C(Br)/C(=C/Br)OC1=O	10.7	Active	inactive	inactive	34	–	–
1.36	CCCCC1=C(Br)/C(=C/Br)OC1=O	23.1	Active	inactive	inactive	65.3	–	–
2.88	O=C1C=CC(=C(Br)Br)O1	–	–	–	–	25.5	–	–
6.34	CC(Br)C1=C(Br)/C(=C/Br)OC1=O (stereo unspecified)	4.5	Active	Active	inactive	16.1	inactive	–
1.18	CCCC(Br)C1=C(Br)/C(=C/Br)OC1=O (stereo unspecified)	5.71	Active	Active	inactive	4.04	inactive	–
5.21	CCCCCC(Br)C1=C(Br)/C(=C/Br)OC1=O (stereo unspecified)	3.23	inactive	inactive	inactive	7.27	inactive	–
6.31	CC(=O)OC(C)C1=C(Br)C(=C(Br)Br)OC1=O (stereo unspecified)	7.29	Active	inactive	inactive	25.4	inactive	–
1.15	CCC1=C(Br)C(=C(Br)Br)OC1=O	57.5	–	inactive	inactive	2.26	–	–
9.27	CCC1=C(Br)/C(=C/Br)OC1=O	17.9	Active	inactive	inactive	10.8	–	IC50 (L1210): 284 µM; IC50 (FM3A): > 500 µM; IC50 (CCRF-CEM): 208 µM; IC50 (HeLa): 39 µM; IC50 (OST): 6.3 µM
2.71	O=C1C=C(Br)/C(=C/Br)O1	–	–	–	–	3.16	–	–
0.774	CC(Br)C1=CC(=C(Br)Br)OC1=O (stereo unspecified)	1.17	Active	Active	Active	3.07	inactive	–
4.07	O=C1C=C/C(=C/Br)O1	–	–	–	–	15.7	–	–
3.41	CCCCCCCCC1=C(Br)/C(=C/Br)OC1=O	–	–	–	–	267	–	–
